Reference: ChEMBL document CHEMBL1212764, “Antimicrobial resistance in Haemophilus influenzae respiratory tract isolates in Korea: results of a nationwide acute respiratory infections surveillance” (2010)
Converted amounts (≈) assume the structure as drawn.

Tests used:
Type in all cases: functional
Haemophilus influenzae [1] = test: Antimicrobial activity against beta-lactamase-negative, ampicillin-sensitive Haemophilus influenzae by broth microdilution method
Outline: (§1)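 Broth microdilution MIC in freshly prepared Haemophilus test medium per 2008 CLSI guidelines; H. influenzae ATCC 49247 and ATCC 49766 as control strains. Isolates from outpatient nasal aspirates (no prior antibiotics), cultured on blood agar with S. aureus streak and chocolate agar. PBP3 substitutions deduced from ftsI sequencing against the Rd strain; β-lactamase genes (TEM-1, ROB-1) detected by PCR.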

Haemophilus influenzae [2] = test: Antimicrobial activity against Beta-lactamase-negative, ampicillin-resistant Haemophilus influenzae by broth microdilution method; outline: as §1
Haemophilus influenzae [3] = test: Antimicrobial activity against Beta-lactamase-positive, ampicillin-cluvulanate-resistant Haemophilus influenzae by broth microdilution method; outline: as §1
Haemophilus influenzae [4] = test: Antimicrobial activity against Beta-lactamase-positive, ampicillin-resistant Haemophilus influenzae by broth microdilution method; outline: as §1
Haemophilus influenzae [5] = test: Antimicrobial activity against Haemophilus influenzae isolate by broth microdilution method; outline: as §1

Structure (SMILES) | MIC50 (Haemophilus influenzae [1]) | MIC90 (Haemophilus influenzae [1]) | MIC50 (Haemophilus influenzae [2]) | MIC90 (Haemophilus influenzae [2]) | MIC50 (Haemophilus influenzae [3]) | MIC90 (Haemophilus influenzae [3]) | MIC50 (Haemophilus influenzae [4]) | MIC90 (Haemophilus influenzae [4]) | MIC50 (Haemophilus influenzae [5]) | MIC90 (Haemophilus influenzae [5])
C[C@H]1COc2c(N3CCN(C)CC3)c(F)cc3c(=O)c(C(=O)O)cn1c23.C[C@H]1COc2c(N3CCN(C)CC3)c(F)cc3c(=O)c(C(=O)O)cn1c23.O [LEVOFLOXACIN] | 0.016 µg/mL | 0.031 µg/mL | 0.016 µg/mL | 0.016 µg/mL | 0.016 µg/mL | 0.031 µg/mL | 0.016 µg/mL | 0.031 µg/mL | 0.016 µg/mL | 0.031 µg/mL
CC[C@H]1OC(=O)[C@H](C)[C@@H](O[C@H]2C[C@@](C)(OC)[C@@H](O)[C@H](C)O2)[C@H](C)[C@@H](O[C@@H]2O[C@H](C)C[C@H](N(C)C)[C@H]2O)[C@](C)(OC)C[C@@H](C)C(=O)[C@H](C)[C@@H](O)[C@]1(C)O [CLARITHROMYCIN] | 8 µg/mL (≈ 10.7 µM) | 16 µg/mL (≈ 21.4 µM) | 8 µg/mL (≈ 10.7 µM) | 32 µg/mL (≈ 42.8 µM) | 8 µg/mL (≈ 10.7 µM) | 16 µg/mL (≈ 21.4 µM) | 8 µg/mL (≈ 10.7 µM) | 16 µg/mL (≈ 21.4 µM) | 8 µg/mL (≈ 10.7 µM) | 16 µg/mL (≈ 21.4 µM)
N[C@@H](C(=O)N[C@@H]1C(=O)N2C(C(=O)O)=C(Cl)CS[C@H]12)c1ccccc1 [CEFACLOR ANHYDROUS] | 8 µg/mL (≈ 21.8 µM) | 16 µg/mL (≈ 43.5 µM) | 8 µg/mL (≈ 21.8 µM) | 32 µg/mL (≈ 87 µM) | 8 µg/mL (≈ 21.8 µM) | 64 µg/mL (≈ 174 µM) | 8 µg/mL (≈ 21.8 µM) | 32 µg/mL (≈ 87 µM) | 8 µg/mL (≈ 21.8 µM) | 32 µg/mL (≈ 87 µM)
